ChEMBL document CHEMBL4689842, “EUbOPEN Chemogenomics Library wave 1” (2021)
Several values for one entry are separate records, joined by “and”; a condition that tells them apart may be missing. Equal values may be shown once.

Key:
Assay type in all cases: toxicity, cell-based
[1] = tested on: HEK-293T; test: Multiplex assay against HEK293T; settings: human, 10 µM, compound concentration 10 uM;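 on Population Tubulin-Different-Phenotype (%): share of the cells with healthy nuclei that show this phenotype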
Summary of the method: (§1)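 Tubulin, mitochondrial-mass and membrane-permeability phenotypes are per cents of healthy-nucleus cells. Cells were gated by CellPathfinder machine learning into Hoechst high-intensity objects or normal cells, normal cells into healthy, pyknosed or fragmented nuclei, and pyknosed cells into mitotic or apoptotic. Before that, live cells stained at seeding with Hoechst33342, BioTracker Green Microtubule Cytoskeleton Dye, MitoTracker Red and Annexin V Alexa Fluor 680 were imaged on a CQ1 microscope at 37°C and 5% CO2 after compound addition.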

[2] = tested on: Fibroblast; test: Incucyte cell viability with human fibroblast; settings: 10 µM, compound concentration 10 uM; further: filed as whole numbers so only -1 and 0 and 1 occur
[3] = tested on: Fibroblast; test: Multiplex assay against human fibroblast; settings: 10 µM, compound concentration 10 uM; summary of the method: as §1

Structure (SMILES): C1=N/C2=N/c3ccc(OCCN4CCCC4)c(c3)COC/C=C\COCc3cccc(c3)C(=C1)N2
- Population Fragmented Nuclei (%) ([1]; 12 h, replicate 1): 34% and 21% and 25%
- Population Hoechst High Intensity Objects (%) ([1]; 12 h, replicate 1): 26% and 14% and 21%
- Population Membrane Permeable-Phenotype (%) ([1]; 12 h, replicate 1): 14% and 13% and 0%
- Population Normal (%) ([1]; 12 h, replicate 1): 73% and 85% and 78%
- Population Pyknosed Nuclei (%) ([1]; 12 h, replicate 1): 52% and 47% and 73%
- Total Cell Count ([1]; 12 h, replicate 1): 695 and 596 and 237
- Population Membrane Permeable-Phenotype (%) ([1]; 12 h, replicate 2): 4% and 5%
- Population Mitochondria Different-Phenotype (%) ([1]; 12 h, replicate 2): 89% and 81% and 50%
- Population Normal (%) ([1]; 12 h, replicate 2): 77% and 79% and 94%
- Population Pyknosed Nuclei (%) ([1]; 12 h, replicate 2): 54% and 88% and 38%
- Population Tubulin-Different-Phenotype (%) ([1]; 12 h, replicate 2): 82% and 72% and 94%
- Population Apoptotic (%) ([1]; 24 h, replicate 1): 87% and 58% and 29%
- Population Fragmented Nuclei (%) ([1]; 24 h, replicate 1): 30% and 38% and 21%
- Population Hoechst High Intensity Objects (%) ([1]; 24 h, replicate 1): 20% and 21% and 14%
- Population Membrane Permeable-Phenotype (%) ([1]; 24 h, replicate 1): 0% and 19% and 7%
- Population Normal (%) ([1]; 24 h, replicate 1): 79% and 78% and 85%
- Population Pyknosed Nuclei (%) ([1]; 24 h, replicate 1): 69% and 45% and 44%
- Total Cell Count ([1]; 24 h, replicate 1): 253 and 698 and 607
- Population Hoechst High Intensity Objects (%) ([1]; 24 h, replicate 2): 19% and 13% and 7%
- Population Mitochondria Different-Phenotype (%) ([1]; 24 h, replicate 2): 69% and 78% and 54%
- Population Normal (%) ([1]; 24 h, replicate 2): 80% and 86% and 92%
- Population Pyknosed Nuclei (%) ([1]; 24 h, replicate 2): 79% and 55% and 35%
- Population Tubulin-Different-Phenotype (%) ([1]; 24 h, replicate 2): 100% and 87% and 94%
- Population Apoptotic (%) ([1]; 48 h, replicate 1): 87%
- Population Fragmented Nuclei (%) ([1]; 48 h, replicate 1): 37%
- Population Healthy Nuclei (%) ([1]; 48 h, replicate 1): 0%
- Population Hoechst High Intensity Objects (%) ([1]; 48 h, replicate 1): 26%
- Population Membrane Permeable-Phenotype (%) ([1]; 48 h, replicate 1): 0%
- Population Mitochondria Different-Phenotype (%) ([1]; 48 h, replicate 1): 0%
- Population Mitotic Cells (%) ([1]; 48 h, replicate 1): 12%
- Population Normal (%) ([1]; 48 h, replicate 1): 73%
- Population Pyknosed Nuclei (%) ([1]; 48 h, replicate 1): 62%
- Population Tubulin-Different-Phenotype (%) ([1]; 48 h, replicate 1): 0%
- Total Cell Count ([1]; 48 h, replicate 1): 253
- Population Fragmented Nuclei (%) ([1]; 48 h, replicate 2): 17%
- Population Healthy Nuclei (%) ([1]; 48 h, replicate 2): 18%
- Population Hoechst High Intensity Objects (%) ([1]; 48 h, replicate 2): 15%
- Population Membrane Permeable-Phenotype (%) ([1]; 48 h, replicate 2): 3%
- Population Mitochondria Different-Phenotype (%) ([1]; 48 h, replicate 2): 81%
- Population Normal (%) ([1]; 48 h, replicate 2): 84%
- Population Pyknosed Nuclei (%) ([1]; 48 h, replicate 2): 64%
- Population Tubulin-Different-Phenotype (%) ([1]; 48 h, replicate 2): 96%
- Total Cell Count ([1]; 48 h, replicate 2): 212
- Growth Rate ([2]; 6 h, replicate number 1, timepoint 6 hours): 0
- Growth Rate ([2]; 12 h, replicate number 1, timepoint 12 hours): 0
- Growth Rate ([2]; 18 h, replicate number 1, timepoint 18 hours): 0
- Growth Rate ([2]; 24 h, replicate number 1, timepoint 24 hours): 0
- Population Apoptotic (%) ([3]; 12 h, replicate 1): 82% and 50% and 69%
- Population Fragmented Nuclei (%) ([3]; 12 h, replicate 1): 23% and 19% and 32%
- Population Hoechst High Intensity Objects (%) ([3]; 12 h, replicate 1): 13% and 8% and 12%
- Population Membrane Permeable-Phenotype (%) ([3]; 12 h, replicate 1): 0% and 2% and 3%
- Population Mitotic Cells (%) ([3]; 12 h, replicate 1): 17% and 49% and 30%
- Population Normal (%) ([3]; 12 h, replicate 1): 86% and 91% and 87%
- Population Apoptotic (%) ([3]; 12 h, replicate 2): 68% and 44% and 90%
- Population Fragmented Nuclei (%) ([3]; 12 h, replicate 2): 66% and 46% and 29%
- Population Normal (%) ([3]; 12 h, replicate 2): 60% and 68% and 89%
- Population Pyknosed Nuclei (%) ([3]; 12 h, replicate 2): 24% and 18% and 53%
- Total Cell Count ([3]; 12 h, replicate 2): 108 and 72 and 71
- Population Apoptotic (%) ([3]; 24 h, replicate 1): 82% and 61% and 58%
- Population Fragmented Nuclei (%) ([3]; 24 h, replicate 1): 35% and 32% and 34%
- Population Hoechst High Intensity Objects (%) ([3]; 24 h, replicate 1): 15% and 6% and 13%
- Population Mitotic Cells (%) ([3]; 24 h, replicate 1): 17% and 38% and 41%
- Population Normal (%) ([3]; 24 h, replicate 1): 84% and 93% and 86%
- Population Tubulin-Different-Phenotype (%) ([3]; 24 h, replicate 1): 54% and 82%
- Population Apoptotic (%) ([3]; 24 h, replicate 2): 92% and 57% and 96%
- Population Hoechst High Intensity Objects (%) ([3]; 24 h, replicate 2): 37% and 28% and 32%
- Population Normal (%) ([3]; 24 h, replicate 2): 62% and 71% and 67%
- Total Cell Count ([3]; 24 h, replicate 2): 98 and 77 and 69
- Population Apoptotic (%) ([3]; 48 h, replicate 1): 87%
- Population Fragmented Nuclei (%) ([3]; 48 h, replicate 1): 50%
- Population Healthy Nuclei (%) ([3]; 48 h, replicate 1): 24%
- Population Hoechst High Intensity Objects (%) ([3]; 48 h, replicate 1): 20%
- Population Membrane Permeable-Phenotype (%) ([3]; 48 h, replicate 1): 25%
- Population Mitochondria Different-Phenotype (%) ([3]; 48 h, replicate 1): 31%
